Assay [1] in a line: Antiproliferative activity against PDGF-induced rat aortic VSMC by colorimetric assay. Format: functional, tissue-based. The following applies: Aorta. An outline of the steps: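 Rat aortic SMCs stimulated with PDGF; inhibition of proliferation read by a colorimetric assay; IC50 values determined by comparison to mycophenolic acid as standard agent.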
Assay [2] can be described thus: Cell cycle arrest in rat aortic VSMC assessed as DNA accumulation at G0/G1 phase at 1 ug/ml after 48 hrs relative to control. Format: functional, cell-based. In short, it runs like this: (§1)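 Cultured SMCs treated with 1 µg/mL for 48 h alongside a vehicle-treated control; DNA content per cell-cycle phase analysed by flow cytometry.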
For assay [3], the system named is VSMC. Description: Antiproliferative activity against PDGF-induced rat aortic VSMC assessed as cell density at 1 ug/ml after 48 hrs by phase-contrast microscope. Format: functional, cell-based. An outline of the steps:
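Cultured rat aortic SMCs exposed to 1 µg/mL test agent or DMSO vehicle alone for 48 h; cell density judged by observation and photography under a phase-contrast microscope.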

The species entered for another assay is Rattus norvegicus. Description: Inhibition of ERK phosphorylation in rat aortic VSMC at 1 ug/ml after 1 hr. In kind it is tissue-based. The following applies: Aorta. An outline of the steps: (§2)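 Cultured SMCs exposed to test agent for 1 h; phosphorylated ERK and phosphorylated Akt examined by Western blot.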
The nature of assay [4]: Down-regulation of PCNA protein expression in rat aortic VSMC at 1 ug/ml after 48 hrs by Western blot. In kind it is functional, tissue-based. The following applies: Aorta. In short, it runs like this: (§3)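 Total cell lysates from cultured SMCs treated with 1 µg/mL for 48 h; PCNA, cyclin A, cyclin D1, pRb (also cdk 2) probed by Western blot.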
(In general: Immunoblotting shows a protein as a band on a membrane.)

For assay [5], the system named is VSMC. Description: Effect on cyclin D1 protein expression in rat aortic VSMC at 1 ug/ml after 48 hrs by Western blot. The following applies: Aorta. In kind it is functional, tissue-based. In short, it runs like this:
as §3

The nature of assay [6]: Down-regulation of cyclin A protein expression in rat aortic VSMC at 1 ug/ml after 48 hrs by Western blot. In kind it is functional, tissue-based. Conditions: Aorta. An outline of the steps:
as §3

The nature of assay [7]: Cell cycle arrest in rat aortic VSMC assessed as DNA accumulation at G2/M phase at 1 ug/ml after 48 hrs relative to control. Format: functional, cell-based. An outline of the steps: as §1
Assay [8] in a line: Cell cycle arrest in rat aortic VSMC assessed as DNA accumulation at S phase at 1 ug/ml after 48 hrs relative to control. Format: functional, cell-based. In short, it runs like this:
as §1

Assay [9] addresses RAC-alpha serine/threonine-protein kinase (Rattus norvegicus) (UniProt P47196). Description: Inhibition of Akt phosphorylation in rat aortic VSMC at 1 ug/ml after 1 hr. In kind it is tissue-based. Conditions: Aorta. An outline of the steps: as §2
In assay [10] the test system is VSMC. The assay is described as follows: Effect on pRb protein expression in rat aortic VSMC at 1 ug/ml after 48 hrs by Western blot. Conditions: Aorta. In kind it is functional, tissue-based. An outline of the steps:
as §3

pIC50: −log10 of the molar value. Active and inactive are the calls of the source. The calls are words filed in the database; no cut-off is given here.

For orientation: pIC50 means the IC50 on a negative log10 scale, so that one unit is a factor of ten. A lower pIC50 goes with a large IC50.

RAC-alpha serine/threonine-protein kinase (Rattus norvegicus), sequence (P47196 whole entry): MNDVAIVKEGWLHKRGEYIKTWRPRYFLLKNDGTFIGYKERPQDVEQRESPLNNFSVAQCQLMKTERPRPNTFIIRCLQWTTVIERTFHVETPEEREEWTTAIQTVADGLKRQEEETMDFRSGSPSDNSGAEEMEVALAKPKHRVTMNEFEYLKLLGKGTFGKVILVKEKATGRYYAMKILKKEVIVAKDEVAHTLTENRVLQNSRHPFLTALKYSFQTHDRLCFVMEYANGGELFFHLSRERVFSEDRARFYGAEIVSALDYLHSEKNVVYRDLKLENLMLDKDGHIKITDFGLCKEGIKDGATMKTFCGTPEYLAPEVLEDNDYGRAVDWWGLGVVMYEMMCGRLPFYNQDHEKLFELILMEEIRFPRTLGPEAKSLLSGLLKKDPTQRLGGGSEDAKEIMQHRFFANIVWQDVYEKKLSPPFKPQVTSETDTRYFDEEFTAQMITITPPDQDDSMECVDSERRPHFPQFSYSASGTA

As to `Cc1ccc(NC2=C(Cl)C(=O)c3nc(-c4ccccc4)[nH]c3C2=O)cc1C`, the pIC50 in assay [1] is 5.52.
With `O=C1C(Cl)=C(Nc2ccc(Cl)cc2)C(=O)c2[nH]c(-c3ccncc3)nc21`, the pIC50 in [1] is 4.60.
For the compound `COc1ccc(SC2=C(Cl)C(=O)c3nc(-c4ccccn4)[nH]c3C2=O)cc1`, the pIC50 in assay [1] was 5.38.
Turning to `O=C1C(Cl)=C(Nc2ccc(OC(F)(F)F)cc2)C(=O)c2[nH]c(-c3ccccc3)nc21`, the pIC50 in [1] was 5.82.
`COc1ccc(NC2=C(Cl)C(=O)c3nc(-c4cccnc4)[nH]c3C2=O)cc1`: the pIC50 in assay [1] was 4.38.
Consider `O=C1C(Cl)=C(Sc2ccc(Cl)cc2)C(=O)c2[nH]c(-c3ccccn3)nc21`, for which, in [1], the pIC50 is 5.40.
For the compound `Cc1cccc(SC2=C(Cl)C(=O)c3nc(-c4ccccc4)[nH]c3C2=O)c1`, in [1], the pIC50 is 5.70.
In assay [1], `O=C1C(Cl)=C(Nc2ccc(C(F)(F)F)cc2)C(=O)c2[nH]c(-c3ccccn3)nc21` showed a negative logarithm of the IC50 (pIC50) of 6.00.
In assay [1], `O=C1C(Cl)=C(Nc2ccc(F)cc2)C(=O)c2[nH]c(-c3cccnc3)nc21` had a pIC50 of 4.68.
As to `O=C1C(Cl)=C(Nc2ccc(Br)cc2)C(=O)c2[nH]c(-c3ccccn3)nc21`, the pIC50 in [1] was 5.19.
Same read-out and setting: with `Cc1ccc(SC2=C(Cl)C(=O)c3nc(-c4ccccc4)[nH]c3C2=O)cc1` the figure was 6.00; with `Cc1ccc(NC2=C(Cl)C(=O)c3nc(-c4ccccc4)[nH]c3C2=O)cc1`, 5.52; with `O=C1C(Cl)=C(Nc2ccccc2)C(=O)c2[nH]c(-c3ccccc3)nc21`, 5.40.
In [1], `COc1ccc(NC2=C(Cl)C(=O)c3nc(-c4ccncc4)[nH]c3C2=O)cc1` had a pIC50 of 4.30.
As for `O=C1C(Cl)=C(Nc2ccc(F)cc2)C(=O)c2[nH]c(-c3ccccn3)nc21`, the pIC50 in assay [1] was 5.03.
`O=C1C(Cl)=C(Nc2ccc(Br)cc2)C(=O)c2[nH]c(-c3ccncc3)nc21` gave a pIC50 in assay [1] of 4.00.
The compound `O=C1C(Cl)=C(Nc2ccc(Cl)cc2)C(=O)c2[nH]c(-c3ccccc3)nc21` showed a pIC50 in assay [1] of 5.28.
Turning to `O=C1C(Cl)=C(Sc2ccc(O)cc2)C(=O)c2[nH]c(-c3ccccc3)nc21`, the pIC50 in [1] is 5.70.
As to `O=C1C(Cl)=C(Nc2ccc(OC(F)(F)F)cc2)C(=O)c2[nH]c(-c3ccccn3)nc21`, the pIC50 in assay [1] is 4.70.
For the compound `COc1ccc(NC2=C(Cl)C(=O)c3nc(-c4ccccc4)[nH]c3C2=O)cc1`, the pIC50 in assay [1] was 5.70.
In [1], `O=C1C(Cl)=C(Sc2ccccc2)C(=O)c2[nH]c(-c3ccccc3)nc21` showed a pIC50 of 5.82.
On the same count and under the same terms, with `COc1ccc(NC2=C(Cl)C(=O)c3nc(-c4ccccn4)[nH]c3C2=O)cc1` the figure was 4.70; with `O=C1C(Cl)=C(Nc2ccc(C(F)(F)F)cc2)C(=O)c2[nH]c(-c3ccccc3)nc21`, 5.03; with `O=C1C(Cl)=C(Nc2ccc(Cl)cc2)C(=O)c2[nH]c(-c3cccnc3)nc21`, 4.70.
In assay [1], `Cc1ccc(SC2=C(Cl)C(=O)c3nc(-c4ccccn4)[nH]c3C2=O)cc1` showed a pIC50 of 5.60.
Regarding `CCc1ccc(SC2=C(Cl)C(=O)c3nc(-c4ccccn4)[nH]c3C2=O)cc1`, the pIC50 in [1] is 5.15.
Consider `O=C1C(Cl)=C(Sc2ccc(Br)cc2)C(=O)c2[nH]c(-c3ccccn3)nc21`, for which the pIC50 in [1] was 4.92.
In [1], `CCOc1ccc(NC2=C(Cl)C(=O)c3nc(-c4ccccc4)[nH]c3C2=O)cc1` gave a pIC50 of 4.30.
The compound `COc1c(C)c2c(c(O)c1C/C=C(\C)CCC(=O)O)C(=O)OC2` [MYCOPHENOLIC ACID] gave a pIC50 in assay [1] of 6.00.
For `Cc1ccc(NC2=C(Cl)C(=O)c3nc(-c4ccccn4)[nH]c3C2=O)cc1`, in [1], the pIC50 is 4.30.
Still for that read-out and setting: with `O=C1C(Cl)=C(Sc2ccc(Br)cc2)C(=O)c2[nH]c(-c3ccccc3)nc21` the figure was 5.82; with `O=C1C(Cl)=C(Nc2ccc(Cl)cc2)C(=O)c2[nH]c(-c3ccccn3)nc21`, 4.92; with `O=C1C(Cl)=C(Nc2ccc(Br)cc2)C(=O)c2[nH]c(-c3cccnc3)nc21`, 4.30.
In [1], `O=C1C(Cl)=C(Nc2ccc(F)cc2)C(=O)c2[nH]c(-c3ccncc3)nc21` had a negative logarithm of the IC50 (pIC50) of 4.30.
Consider `CCc1ccc(NC2=C(Cl)C(=O)c3nc(-c4ccccc4)[nH]c3C2=O)cc1`, for which the pIC50 in assay [1] is 4.97.
For `COc1ccc(SC2=C(Cl)C(=O)c3nc(-c4ccccc4)[nH]c3C2=O)cc1`, the Activity was 59.6% in assay [2], 8% in assay [7] and 22.4% in assay [8]. For the same compound, the outcome (in the assay on VSMC [3]; in the assay filed under Rattus norvegicus; in assay [4]; in the assay with VSMC [5]; in [6]; in [9]) was Active. Moreover, the outcome in the assay on VSMC [10] was Active. Besides, the negative logarithm of the IC50 (pIC50) in assay [1] was 6.00.

(Values after ChEMBL document CHEMBL1145607, “Design, synthesis and evaluation of 2-phenyl-1H-benzo[d]imidazole-4,7-diones as vascular smooth muscle cell proliferation inhibitors” (Bioorg Med Chem Lett, 2008).)
